Biological target: T1, Thymidylate synthase (Lactobacillus casei) (UniProt P00469)
T1 sequence (whole entry): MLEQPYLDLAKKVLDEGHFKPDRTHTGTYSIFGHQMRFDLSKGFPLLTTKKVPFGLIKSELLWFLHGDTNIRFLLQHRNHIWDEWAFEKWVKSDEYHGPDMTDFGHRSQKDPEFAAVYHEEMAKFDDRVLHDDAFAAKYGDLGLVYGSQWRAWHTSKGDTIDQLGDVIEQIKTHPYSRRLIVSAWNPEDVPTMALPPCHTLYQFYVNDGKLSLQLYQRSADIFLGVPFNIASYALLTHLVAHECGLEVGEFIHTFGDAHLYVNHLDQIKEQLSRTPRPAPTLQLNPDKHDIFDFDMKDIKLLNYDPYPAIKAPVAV
Test: Kinetic constant for the inactivation of Lactobacillus casei thymidylate synthase was determined at the concentration of 60 uM in the absence of substrate
Settings: Lacticaseibacillus casei
In short: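 Enzyme (sp act. 3.2 μM mg⁻¹ min⁻¹) incubated with inhibitor in 0.1 M phosphate buffer, pH 6.8, 30 °C, with no substrate or with substrate at the stated concentration. Aliquots were withdrawn at intervals and residual activity was measured with 50 μM substrate in a 60-s assay. k_obsd was taken from activity loss; k2 and Ka came from the double-reciprocal plot of 1/k_obsd vs 1/[inhibitor].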

CC1=CC(=O)c2ccccc2C1=O
k: 5 se-1

Reference: ChEMBL document CHEMBL1123598, “Inactivation of thymidylate synthase at an alternate high-affinity binding site” (J Med Chem, 1987)
